This is one part of a sample in which hits are shown more often than they occur.
Ecoli WT expand = blocks growth of wild type E. coli BW25113 | OD600 absorbance | growth inhibition, % at 100 µM | 0.15% of 98,000 active | AID 710;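 active = growth inhibition above about 50% at one test dose, limit read from the data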;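 note: growth measured after 20 h incubation at 37 °C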
Ecoli tolC = E. coli tolC mutant growth inhibition; 2.2% of 65,000 active; E. coli BW25113 tolC mutant growth, OD615; growth inhibition, % at 10 µM (by protocol);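 active = growth inhibition at or above a cutoff equal to the mean over every tested compound plus 3 SD, cut at about 60% in these data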;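 note: growth measured after 20 h incubation at 37 °C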
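Signal: optical density read at 615 nm; Assay system: E. coli ΔtolC::kan strain BW25113; Times: 20 h incubation with compound, 37 °C; Dosing: 10 µM final, single dose.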
WNV protease inh = blocks West Nile virus NS2B-NS3 protease activity; P06935; WNV NS2B-NS3 protease, fluorogenic substrate Ex360/Em465; hits give low values; z-score (test concentration not listed); 0.18% of 65,000 active; in the data active = z-score below about -3
Target sequence (P06935 1371-1501 limits assumed): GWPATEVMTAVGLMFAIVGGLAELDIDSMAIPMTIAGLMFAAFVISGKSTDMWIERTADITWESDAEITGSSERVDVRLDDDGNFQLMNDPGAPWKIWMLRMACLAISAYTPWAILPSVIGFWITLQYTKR
Target sequence (P06935 1502-1679 limits assumed): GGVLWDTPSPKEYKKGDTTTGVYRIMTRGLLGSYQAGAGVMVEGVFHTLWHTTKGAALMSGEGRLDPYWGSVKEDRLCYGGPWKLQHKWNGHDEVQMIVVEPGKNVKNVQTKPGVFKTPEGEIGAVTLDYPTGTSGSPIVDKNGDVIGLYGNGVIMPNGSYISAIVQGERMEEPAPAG
TNAP act mid DEA = human TNAP activation, intermediate phosphate acceptor; P05186; purified TNAP, CDP-star luminescence, 100 mM DEA, 30 min; hits give high values; scale: 0 levamisole-inhibited, 1 vehicle-only enzyme; activation factor at 20 µM; 64,000 tested, under 10 active; AID 813;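 active = activation factor of at least 2 at 20 µM, relative to controls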
BAP1 inh = inhibitors of human BAP1 deubiquitinase. recombinant BAP1, Ub-AMC hydrolysis fluorescence kinetic; hits give low values. calls only at 20 µM. 0.48% of 72,000 active;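 active = activity remaining at or below 50% of control, provided the compound also passes the data quality filters; inactive = the rest, including low values that fail the filters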
BAP1 inh confirm = confirmation of human BAP1 enzyme inhibitors; shares compounds with BAP1 inh; purified BAP1, Ub-ethyl ester hydrolysis, HPLC; hits give low values; % of control activity, % at 20 µM; 8% of 310 active;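 active = percent of control activity at or below 60%; inconclusive = HPLC trace unusable from injection failure or solvent front hiding peaks; inactive = the rest, plus ubiquitin peak ratio over a set limit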
Of the large screens only hits and unclear results are named; the others gave an inactive call (follow-up assays come after a bar, where shown).

Cc1ccc2[nH]c(=O)c(C(c3nnnn3CCc3ccccc3)N3CCOCC3)cc2c1 (configuration not stated)	BAP1 inh active | BAP1 inh confirm inactive
COc1ccccc1C(c1nnnn1CCc1ccccc1)N1CCN(c2ccccc2)CC1 (configuration not stated)	BAP1 inh active | BAP1 inh confirm inactive
Cc1ccc(-c2nc3cccnc3o2)cc1NC(=O)COc1ccc(C(C)(C)C)cc1	none (no result: Ecoli tolC, WNV protease inh, TNAP act mid DEA, BAP1 inh)
Cc1cc(-c2nsc(=O)o2)c(S(C)(=O)=O)s1	none
Cn1c(=NC(=O)c2cc(Cl)sc2Cl)sc2cc(F)ccc21	none (no result: Ecoli WT expand, Ecoli tolC, WNV protease inh, TNAP act mid DEA)
CC1=C(C(=O)OC(C)C)C(c2ccccc2Cl)CC(=O)N1 (configuration not stated)	none
CCOC(=O)COc1nc(C)c(Br)c(OC)n1	BAP1 inh active | BAP1 inh confirm inactive
Cc1cccn2c(=O)c3cc(C(=O)N4CCc5ccccc54)n(C)c3nc12	BAP1 inh active (no result: Ecoli WT expand) | BAP1 inh confirm inactive
COc1cc2c(cc1OC)-c1cc(N3CCCCCC3)nc(=O)n1CC2	BAP1 inh active | BAP1 inh confirm inactive
CCOC(=O)c1[nH]c(CSc2nnc(-c3ccc(OC)cc3)o2)c(C(=O)OCC)c1C	BAP1 inh active | BAP1 inh confirm inactive
O=C(CSc1nnc(-c2cc3ccccc3cc2O)n1Cc1ccco1)c1ccc(F)cc1	BAP1 inh active | BAP1 inh confirm inactive
Cc1ccc(-c2nc3cccnc3o2)cc1NC(=O)COc1ccc(Cl)cc1C	BAP1 inh active | BAP1 inh confirm inactive
N#Cc1c(NC(=O)CSc2nnc(-c3ccccc3)o2)sc2c1CCCC2	none (no result: Ecoli tolC, WNV protease inh, TNAP act mid DEA, BAP1 inh)
CCOC(=O)N1CCN(C(=O)c2cccn3c(=O)c4sccc4nc23)CC1	BAP1 inh active | BAP1 inh confirm inactive
COc1cccc(C(=O)Nc2ccc(Cl)c(-c3nc4cc(C)ccc4o3)c2)c1	none (no result: Ecoli WT expand, Ecoli tolC, WNV protease inh, TNAP act mid DEA)
COc1ccc(CNCCC2(c3ccc(OC)cc3)CCOC(C)(C)C2)cc1 (configuration not stated)	none (no result: Ecoli WT expand, Ecoli tolC, WNV protease inh, TNAP act mid DEA)
COc1cccc(-c2csc(N3CCN(S(=O)(=O)c4ccc(F)cc4)CC3)n2)c1	BAP1 inh active | BAP1 inh confirm inactive
CCOC(=O)c1ccc(N2C(=O)C3C(c4ccccc4F)OC4(C(=O)c5ccccc5C4=O)C3C2=O)cc1 (configuration not stated)	none (no result: Ecoli WT expand, Ecoli tolC, WNV protease inh, TNAP act mid DEA)
N#Cc1ccc(C=Cc2cc(C(F)(F)F)[nH]c(=O)n2)cc1	none (no result: Ecoli WT expand, Ecoli tolC, WNV protease inh, TNAP act mid DEA)
CCN(CC)c1ccc2cc(C(=O)Nc3cccc4ccccc34)c(=N)oc2c1	none (no result: Ecoli WT expand, Ecoli tolC, WNV protease inh, TNAP act mid DEA)
COc1ccccc1OCc1ccc(C(=O)n2nc(C)c(Cl)c2C)o1	BAP1 inh active | BAP1 inh confirm inactive
Cc1sc(NC(=O)CSc2nnc(-c3ccccc3)o2)c(C#N)c1C	BAP1 inh active | BAP1 inh confirm 37
COc1cc2c(cc1OC)C(C)N(C(=O)CCN1C(=O)C3C4C=CC(C4)C3C1=O)CC2 (configuration not stated)	none
CC1Cc2ccccc2N1C(=O)c1cc2c(=O)n3ccccc3nc2n1C (configuration not stated)	BAP1 inh active | BAP1 inh confirm inactive
Cn1c(=O)c2c(-c3ccncc3)c3c(nc2n(C)c1=O)-c1ccccc1C3=O	none (no result: Ecoli WT expand)
COc1cccc(C(c2nnnn2CCc2ccccc2)N2CCN(c3ccccc3)CC2)c1OC (configuration not stated)	none
CSc1nc2c(cnn2-c2ccc(C)c(C)c2)c(=O)[nH]1	BAP1 inh active | BAP1 inh confirm inconclusive
COc1ccc(OC)c(-c2cc(C(=O)N3CCN(c4ccccc4)CC3)no2)c1	none
COc1ccc(-c2cc3c(=O)n(CC(=O)NC4CCN(Cc5ccccc5)CC4)ncn3n2)cc1	BAP1 inh active | BAP1 inh confirm inactive
O=C1[C@H]2[C@@H](C(=O)N1c1cc(Cl)cc(Cl)c1)[C@]1(C(=O)Nc3ccccc31)N1CCC[C@@H]21	Ecoli tolC 80, BAP1 inh active | BAP1 inh confirm inactive
CCOC(=O)C1=C(C)N=c2s/c(=C/c3ccco3)c(=O)n2C1c1cccc(OC)c1 (configuration not stated)	BAP1 inh active | BAP1 inh confirm inactive
OC(CN1CCN(c2ccccn2)CC1)Cn1c2ccccc2c2ccccc21 (configuration not stated)	none

Compound activity deposited in PubChem BioAssay by several laboratories.
